The record followed here is ChEMBL document CHEMBL3259659, “Polyisoprenylated methylated protein methyl esterase: a putative biomarker and therapeutic target for pancreatic cancer” (Eur J Med Chem, 2014).

Data set [1] can be described thus: (§1) Cytotoxicity against human BxPC3 cells after 48 hrs by fluorescence assay. Type of data set: functional, cell-based. The following applies: BXPC-3, 48 h. In outline:
(§2)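 Cells from ATCC, kept at 37°C in 5% CO2 to about 80% confluence, trypsinized and plated at 1×10^4 cells/well in medium with 5% FBS. Treated with PCAIs 0–20 μM for 48 h. Viability by resazurin (0.02% in Dulbecco PBS, 20 μL added), fluorescence read after 2 h at ex 560/em 590 nm. EC50 by nonlinear regression of concentration-response.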

In data set [2] the test system is BXPC-3. Described as §1. The class given is functional, cell-based. The gist of the method: as §2
Another data set is filed under the species Homo sapiens. The data set is described as follows: (§3) Inhibition of PMPMEase (unknown origin) using RD-PNB as substrate incubated for 15 mins prior to substrate addition measured after 2 hrs by RP-HPLC analysis. The gist of the method:
(§4)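 Enzyme (1 μg) preincubated 15 min with inhibitor (1–1000 μM, dissolved in water), then RD-PNB (1 mM, in DMSO) added. Incubated 2 h at 37°C in 100 mM Tris-HCl pH 7.4, stopped with methanol, centrifuged. Supernatant analysed by RP-HPLC with UV detection at 260 nm. IC50 by nonlinear regression; Ki derived from previously reported RD-PNB kinetics.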

The nature of data set [3]: as §3. Also noted: species or system Homo sapiens. The gist of the method:
as §4

A short description of data set [4]: (§5) Cytotoxicity against human MIAPaCa2 cells harboring K-Ras mutant oncogene after 48 hrs by fluorescence assay. The class given is functional, cell-based. The settings on record: MIA PaCa-2, 48 h. The gist of the method: as §2
The subject of data set [5] is MIA PaCa-2. The description is as §5. The class given is functional, cell-based. In outline:
as §2

Data set [6] is described as follows: Lipophilicity, log D of the compound. Type of data set: physicochemical. The settings on record: octanol/water.
Data set [7] deals with MIA PaCa-2. The experiment in a line: Induction of apoptosis in human MIAPaCa2 cells harboring K-Ras mutant oncogene assessed as early apoptotic cells at 2 uM after 48 hrs by acridine orange/ethidium bromide staining-based fluorescence microscopy. Type of data set: functional, cell-based. In outline: (§6)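 5×10^4 MIA PaCa-2 cells cultured in chamber slide wells and treated 48 h at 0.5, 1 and 2 μM in 5% FBS. Stained with acridine orange/ethidium bromide (10 μg/mL). Imaged by fluorescence microscopy (x40 objective, 480/30 nm excitation). Green intact nuclei scored as viable; bright green fragmented nuclei as early apoptotic; orange-red condensed nuclei as apoptotic.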

Data set [8] relates to MIA PaCa-2. The data set is described as follows: Induction of apoptosis in human MIAPaCa2 cells harboring K-Ras mutant oncogene at 0.5 to 2 uM after 48 hrs by acridine orange/ethidium bromide staining-based fluorescence microscopy. Type of data set: functional, cell-based. The gist of the method: as §6
Data set [9] has as its system MIA PaCa-2. The data set is described as follows: Induction of apoptosis in human MIAPaCa2 cells harboring K-Ras mutant oncogene assessed as viable cells at 1 uM after 48 hrs by acridine orange/ethidium bromide staining-based fluorescence microscopy. The class given is functional, cell-based. In outline: as §6
The test system of data set [10] is MIA PaCa-2. The data set is described as follows: Cytotoxicity against human MIAPaCa2 cells harboring K-Ras mutant oncogene at 20 uM after 24 to 72 hrs by fluorescence assay. The class given is functional, cell-based. The gist of the method:
(§7)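 Same viability method: cells plated at 1×10^4 cells/well in 5% FBS medium, exposed to 20 μM PCAI for 24, 48 and 72 h. Resazurin (0.02% in Dulbecco PBS) added, fluorescence ex 560/em 590 nm read 2 h later.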

Data set [11] concerns BXPC-3. The data set is described as follows: Cytotoxicity against human BxPC3 cells at 20 uM after 24 to 72 hrs by fluorescence assay. The class given is functional, cell-based. The gist of the method:
as §7

Structures are written as SMILES. pEC50, pKi: −log10 of the molar value. Calls of active or inactive are those of the source. The rule behind the calls is not given here.

The pEC50 is −log10 of the EC50, conventionally taken in molar units. As a reminder, the pKi is the negative decadic logarithm of the Ki, by convention in mol/L. The low end stands for a high Ki, the high end for a low Ki. The logD is the decadic logarithm of the distribution of all forms, ionised or not, between an organic phase and buffer at a given pH. Read a low logD as a more hydrophilic compound. With `CC(C)=CCC/C(C)=C/CC/C(C)=C/CSC[C@H](NC(=O)CCCCCN1CCN(C)CC1)C(=O)NC1CCCC1`, the pEC50 was < 4.70 in data set [1] and 4.96 in [4]. The Activity entry with BXPC-3 [2], in the data set listed under Homo sapiens and in the data set with MIA PaCa-2 [5] was “Dose-dependent effect” throughout. Further, in data set [3], the pKi is 5.00. In addition, the logD in data set [6] was 4.55.

Consider `CC(C)=CCC/C(C)=C/CC/C(C)=C/CSC[C@H](NC(=O)CCCCCN1CCN(C)CC1)C(=O)NC1CC1`, for which the values for the pEC50 in data set [1] and in data set [4] were 5.20 and 4.98, respectively. The Activity result with BXPC-3 [2], in the data set filed under Homo sapiens and with MIA PaCa-2 [5] was “Dose-dependent effect” each time. The same compound gave a pKi in data set [3] of 4.86. Besides, the logD in data set [6] stood at 3.66.

As for `CC(C)=CCC/C(C)=C/CC/C(C)=C/CSC[C@H](NC(=O)CCCCCN1CCCC1)C(=O)NC1CCCC1`, the results for the pEC50 in data set [1] and in [4] were 5.17 and 5.49, respectively. For the same compound, the Activity entry in the data set with BXPC-3 [2], in the data set filed under Homo sapiens and with MIA PaCa-2 [5] was “Dose-dependent effect” each time. The pKi in [3] is 5.43. Besides, the logD in data set [6] was 4.04.

For `CC(C)=CCC/C(C)=C/CC/C(C)=C/CSC[C@H](NC(=O)CCCCCN1CCN(C)CC1)C(=O)NC1CCCCCCC1`, the result in the data set with MIA PaCa-2 [7] and with MIA PaCa-2 [8] was Active. For the same compound, the pEC50 in [1] is 5.12; in [4], 5.60. The Activity result in the data set with BXPC-3 [2], in the data set filed under Homo sapiens and with MIA PaCa-2 [5] was “Dose-dependent effect” in each case. The compound further gave a pKi in data set [3] of 4.82. For the same compound, the result in the data set with MIA PaCa-2 [9] was inactive. The compound further returned a logD in data set [6] of 5.88.

On to `CC(C)=CCC/C(C)=C/CC/C(C)=C/CSc1ccccc1C(N)=O`, for which the outcome in the data set with MIA PaCa-2 [10] and with BXPC-3 [11] was inactive. Moreover, the pEC50 in data set [1] and in data set [4] was < 4.70 throughout. In data set [6], this compound gave a logD of 6.03.

Regarding `CC(C)=CCC/C(C)=C/CC/C(C)=C/CSC[C@H](NC(=O)CCCCCN1CCN(C)CC1)C(=O)N1CCCC1`, the negative-log EC50 (pEC50) is 5.49 in data set [1] and 5.22 in data set [4]. The Activity result in the data set with BXPC-3 [2], in the data set listed under Homo sapiens and in the data set on MIA PaCa-2 [5] was “Dose-dependent effect” each time. The same compound had a pKi in data set [3] of 4.70. The compound also came in with a logD in data set [6] of 3.82.

Consider `CC(C)=CCC/C(C)=C/CC/C(C)=C/CSC[C@H](NC(=O)CCCCCN1CCN(C)CC1)C(=O)NC1CCCCC1`, for which the pEC50 was 4.92 in data set [1] and 5.23 in [4]. The Activity result in the data set with BXPC-3 [2], in the data set filed under Homo sapiens and in the data set with MIA PaCa-2 [5] was “Dose-dependent effect” throughout. In [3], this compound gave a pKi of 4.77. The logD in data set [6] came out at 4.99.

For `CC(C)=CCC/C(C)=C/CC/C(C)=C/CSC[C@H](NC(=O)CCCCCN1CCCC1)C(=O)NC1CCCCCC1`, the negative-log EC50 (pEC50) was 5.24 in [1] and 5.17 in [4]. Further, the Activity entry with BXPC-3 [2], in the data set listed under Homo sapiens and in the data set with MIA PaCa-2 [5] was “Dose-dependent effect” throughout. The negative logarithm of the Ki (pKi) in [3] is 4.94. The compound further registered a logD in data set [6] of 4.93.

Regarding `CC(C)=CCC/C(C)=C/CC/C(C)=C/CSc1ccccc1C(=O)O` [SALIRASIB], the outcome with MIA PaCa-2 [10] and in the data set with BXPC-3 [11] was inactive. In addition, the pEC50 in data set [1] and in data set [4] was < 4.70 in each case. The same compound had a logD in data set [6] of 3.43.

Regarding `CC(C)=CCC/C(C)=C/CC/C(C)=C/CSC[C@H](NC(=O)CCCCCN1CCCC1)C(=O)N1CCCCC1`, the results for the pEC50 in data set [1] and in [4] were 5.06 and 4.91, respectively. Moreover, the Activity result in the data set on BXPC-3 [2], in the data set listed under Homo sapiens and in the data set on MIA PaCa-2 [5] was “Dose-dependent effect” in each case. In data set [3], this compound showed a pKi of 4.96. In data set [6], this compound had a logD of 3.76.

On to `CC(C)=CCC/C(C)=C/CC/C(C)=C/CSC[C@H](NC(=O)CCCCCN1CCCC1)C(=O)N1CCCC1`, for which the pEC50 in [1] is 5.19; in [4], 4.97. Further, the Activity result in the data set on BXPC-3 [2], in the data set listed under Homo sapiens and with MIA PaCa-2 [5] was “Dose-dependent effect” each time. The pKi in [3] is 5.01. This compound gave a logD in data set [6] of 3.31.

In the case of `CC(C)=CCC/C(C)=C/CC/C(C)=C/CSC[C@H](NC(=O)CCCCCN1CCCC1)C(=O)NC1CCCCC1`, the figures for the pEC50 in data set [1] and in data set [4] were 4.90 and 5.25, respectively. The Activity result in the data set on BXPC-3 [2], in the data set filed under Homo sapiens and in the data set on MIA PaCa-2 [5] was “Dose-dependent effect” each time. The compound also showed a pKi in [3] of 4.95. The same compound registered a log distribution coefficient (logD) in [6] of 4.48.

In the case of `CC(C)=CCC/C(C)=C/CC/C(C)=C/CSC[C@H](NC(=O)CCCCCN1CCN(C)CC1)C(=O)N1CCCCC1`, the negative logarithm of the EC50 (pEC50) was 5.06 in [1] and 4.84 in [4]. For the same compound, the Activity result in the data set with BXPC-3 [2], in the data set filed under Homo sapiens and in the data set with MIA PaCa-2 [5] was “Dose-dependent effect” throughout. The pKi in data set [3] is 4.89. This compound also had a logD in data set [6] of 4.27.

Regarding `CC(C)=CCC/C(C)=C/CC/C(C)=C/CSC[C@H](NC(=O)CCCCCN1CCCC1)C(=O)NC1CC1`, the pEC50 in [1] and in data set [4] was < 4.70 throughout. Also, the Activity result in the data set with BXPC-3 [2], in the data set listed under Homo sapiens and in the data set with MIA PaCa-2 [5] was “Dose-dependent effect” in each case. Further, the pKi in data set [3] is 4.76. Besides, the logD in [6] was 3.15.

In the case of `CC(C)=CCC/C(C)=C/CC/C(C)=C/CSC[C@H](NC(=O)CCCCCN1CCN(C)CC1)C(=O)NC1CCCCCC1`, the pEC50 in data set [1] was 5.21; in [4], 5.57. Besides, the Activity result in the data set with BXPC-3 [2], in the data set listed under Homo sapiens and in the data set on MIA PaCa-2 [5] was “Dose-dependent effect” throughout. The compound further showed a pKi in [3] of 4.75. Moreover, the logD in data set [6] stood at 5.44.

Turning to `CC(C)=CCC/C(C)=C/CC/C(C)=C/CSC[C@H](NC(=O)CCCCCN1CCCC1)C(=O)NC1CCCCCCC1`, the pEC50 in data set [1] was 5.40; in data set [4], 5.72. Moreover, the Activity result with BXPC-3 [2], in the data set filed under Homo sapiens and in the data set with MIA PaCa-2 [5] was “Dose-dependent effect” each time. This compound also showed a pKi in [3] of 4.92. In [6], this compound registered a logD of 5.37.
